In ChEMBL document CHEMBL1122280, “Analogues of hycanthone and lucanthone as antitumor agents” (1983) one finds T/C data, which are given here for 9 molecules.

Experiment [1] relates to P388. The experiment in a line: In vivo antitumor activity against P-388 lymphocytic leukemia in mice treated with a dose of 12.5 mg/kg. It is filed as functional, Mus musculus. The essentials:
(§1)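 Mice bearing P-388 leukemia were dosed once daily for 5 days, or once daily for 9 days for the two reference parent drugs. Activity is expressed as a T/C value.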

For experiment [2], the system named is P388. Briefly: In vivo antitumor activity against P-388 lymphocytic leukemia in mice treated with a dose of 25 mg/kg. It is filed as functional, Mus musculus. In short, it runs like this:
as §1

Experiment [3] concerns P388. Briefly: In vivo antitumor activity against P-388 lymphocytic leukemia in mice treated with a dose of 50 mg/kg. It is filed as functional, Mus musculus. In short, it runs like this:
as §1

For experiment [4], the system named is P388. Briefly: In vivo antitumor activity against P-388 lymphocytic leukemia in mice treated with a dose of 100 mg/kg for 2 days. It is filed as functional, Mus musculus. As to conditions: in the assay text read “for 5 days” for “for 2 days”.
The test system of experiment [5] is P388. Briefly: In vivo antitumor activity against P-388 lymphocytic leukemia in mice treated with a dose of 25 mg/kg for 2 days. To be noted: in the assay text read “for 5 days” for “for 2 days”. It is filed as functional, Mus musculus.
The subject of experiment [6] is P388. Briefly: In vivo antitumor activity against P-388 lymphocytic leukemia in mice treated with a dose of 50 mg/kg for 2 days. It is filed as functional, Mus musculus. To be noted: in the assay text read “for 5 days” for “for 2 days”.
For experiment [7], the system named is P388. The experiment in a line: In vivo antitumor activity against P-388 lymphocytic leukemia in mice treated with a dose of 200 mg/kg for 5 days.
Experiment [8] has as its system P388. Briefly: In vivo antitumor activity against P-388 lymphocytic leukemia in mice treated with a dose of 75 mg/kg for 2 days. It is filed as functional, Mus musculus. The essentials: (§2)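 P-388 leukemia-bearing mice received the drug on only 2 days, day 1 and day 4 after inoculation. Activity is expressed as a T/C value.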
Experiment [9] concerns P388. Briefly: In vivo antitumor activity against P-388 lymphocytic leukemia in mice treated with a dose of 9.88 mg/kg for 2 days. It is filed as functional, Mus musculus. In short, it runs like this: as §2
For experiment [10], the system named is P388. Briefly: In vivo antitumor activity against P-388 lymphocytic leukemia in mice treated with a dose of 18.75 mg/kg for 2 days. It is filed as functional, Mus musculus. The essentials:
as §2

The test system of experiment [11] is P388. Briefly: In vivo antitumor activity against P-388 lymphocytic leukemia in mice treated with a dose of 37.5 mg/kg for 2 days. It is filed as functional, Mus musculus. In short, it runs like this: as §2
Experiment [12] deals with P388. Briefly: In vivo antitumor activity against P-388 lymphocytic leukemia in mice treated with a dose of 200 mg/kg. It is filed as functional, Mus musculus. In short, it runs like this: as §1
The test system of experiment [13] is P388. The experiment in a line: In vivo antitumor activity against P-388 lymphocytic leukemia in mice treated with a dose of 100 mg/kg. It is filed as functional, Mus musculus. The essentials: as §1
The subject of experiment [14] is P388. The experiment in a line: In vivo antitumor activity against P-388 lymphocytic leukemia in mice treated with a dose of 60 mg/kg. It is filed as functional, Mus musculus. In short, it runs like this:
as §1

As to `CCN(CC)CCNc1ccc(C)c2oc3ccc(O)cc3c(=O)c12`, the T/C is on record as 106 with P388 [1], 106 in the experiment with P388 [2] and 117 in the experiment on P388 [3].
As for `CN(C)CCNc1ccc(CO)c2sc3ccc(O)cc3c(=O)c12`, the T/C in the experiment with P388 [4] is listed as 194; in the experiment on P388 [5] it was 160; in the experiment with P388 [6], 175; in the experiment with P388 [7] it was 222.
Take `CCN(CC)CCNc1ccc(CO)c2sc3ccc(O)cc3c(=O)c12`: the T/C in the experiment on P388 [8] was 207; in the experiment on P388 [9], 163; in the experiment on P388 [10], 207; in the experiment on P388 [11] it was 179.
With `Cc1ccc(NCCN(C)C)c2c(=O)c3cc(O)ccc3oc12`, the figures for the T/C in the experiment on P388 [1], with P388 [2] and with P388 [3] were 99, 106 and 108, respectively.
Take `CCN(CC)CCNc1ccc(CO)c2oc3ccc(O)cc3c(=O)c12`: the T/C in the experiment on P388 [12] is listed as 163; in the experiment on P388 [3], 181; with P388 [13] it was 214.
As for `CN(C)CCNc1ccc(CO)c2sc3ccccc3c(=O)c12`, the T/C in the experiment on P388 [2] is 94; in the experiment on P388 [3] it was 114; in the experiment on P388 [13], 150.
As for `CN(C)CCNc1ccc(CO)c2oc3ccc(O)cc3c(=O)c12`, the T/C turned out to be 128 with P388 [12] and 170 with P388 [3].
In turn, `CCN(CC)CCNc1ccc(CO)c2sc3ccccc3c(=O)c12` [HYCANTHONE] gave a T/C in the experiment on P388 [14] of 165.
As for `CCN(CC)CCNc1ccc(C)c2sc3ccccc3c(=O)c12` [LUCANTHONE], in the experiment with P388 [13], the T/C was found to be 158.
